Reference: PubChem BioAssay
Records with an inconclusive call do not appear.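 How the source made its calls, unless noted: active means cell viability at or below a set limit in both duplicate runs, the limit being the all-compound median minus 4 SD (cut at about 23% in these data, passing the limit was not always enough); inconclusive means no clear call, values can overlap the other calls; inactive means the rest.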

Key:
[1] = S. cerevisiae growth inhibition in permissive medium (OD615), pilot counter-assay for S. cerevisiae lifespan shortening project, permissive growth control (AID 705;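 active means growth inhibition above 25% in both replicates, a cutoff set 3 SD above the mean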); conditions: OD615, 24 h, at 10 µM, hits give high values
Summary of the method: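 Test system: Saccharomyces cerevisiae strain carrying genetically modified DeaD replicative-lifespan system; buffer or medium: SC raffinose/galactose permissive medium; dosing: one dose 10 µM, DMSO 0.25% final; times: 24 h exposure, 30 °C; measured by: OD at 615 nm; read-out basis: growth inhibition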

[2] = S. cerevisiae growth inhibition in restrictive medium, OD615, pilot screen, restrictive growth control, yeast lifespan reduction project (AID 706;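 active means growth inhibition above a set limit, 3 SD over mean compound inhibition, in both replicates, cut at about 43% in these data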;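 further: modified DeaD lifespan yeast strain shifted to restrictive glucose medium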); conditions: OD615, 48 h, at 10 µM, hits give high values
Summary of the method: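 material = engineered S. cerevisiae DeaD strain | buffer or medium = glucose-based CSMM-D restrictive medium | dosing = one concentration, 10 µM final, 0.25% DMSO | schedule = 4 h pre-growth plus 48 h compound exposure, 30 °C | detection = OD615 absorbance reading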

[3] = doxorubicin toxicity protection in MRP-1 cells – H69AR cells, CellTiter-Glo, duplicate, MRP-1 activator project, pilot screen (AID 807;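 active means viability increase at or above a cutoff of the median across tested compounds plus 3 SD, cut at about 8.5% in these data, passing the limit was not always enough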;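 further: compound pretreatment 18-22 h then 72 h combined with doxorubicin; 0% = doxorubicin alone and 100% = vehicle without doxorubicin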); conditions: H69AR viability with doxorubicin, CellTiter-Glo luminescence; at 10 µM; hits give high values
[4] = viability of HCT116 without oncogenic beta-catenin – human colon tumor cells, pilot screen (AID 823); conditions: HCT116 beta-catenin knockout viability, CellTiter-Glo, 60 h; at 10 µM; hits give low values;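 further: 0% = wells killed by 20 µM Hyamine and 100% = untreated DMSO cell wells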
[5] = viability of PTEN-null HCT116 cells – cell-based, HCT116 clonal line, CellTiter-Glo, pilot screen (AID 824;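 active means viability at or below 27.92% in each of two runs, the all-compound median minus 4 SD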;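 further: 0% = 20 µM Hyamine control and 100% = vehicle cell control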); conditions: HCT116 PTEN-deleted viability, 60 h, at 10 µM, hits give low values
[6] = RAM pathway blockade in budding yeast – dse1pr::URA3 reporter, 5-FOA selection, pilot screen (AID 869;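 active means inhibition over a set limit, the all-compound mean plus 3 SD, in both replicate runs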;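 further: 0% = DMSO wells with no growth and 100% = 10 µM 1-NA-PP1 with full growth; RAM network block rescues cells from 5-FOA so hits raise OD615 growth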); conditions: S. cerevisiae dse1pr::URA3 5-FOA growth, OD615, 2 d; at 10 µM; hits give high values; strain carries analog-sensitive mutant Cbk1 kinase
[7] = RAM signaling pathway blockade in yeast – S. cerevisiae, Pdr1DBD-CYC8 efflux-inhibited sensitized strain, primary screen (AID 1298;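 active means RAM network inhibition above 8.4% in each of two replicates, 3 SD over the compound average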;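 further: 0% = DMSO untreated cells without growth and 100% = 10 µM 1-NA-PP1 full growth; higher means more yeast growth rescued from 5-FOA killing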); conditions: S. cerevisiae cbk1-as DSE1-URA3 strain, 5-FOA growth OD615, 2 d; at 50 µM; hits give high values

N#CCCN1CCN(S(=O)(=O)c2ccc(S(=O)(=O)NCc3ccccc3)cc2)CC1
inactive: growth inhibition [1] -3.28% | growth inhibition [2] -15.5% | viability increase [3] 0.18% | viability [4] 96% | viability [5] 100% | inhibition [6] 1.91% | RAM network inhibition [7] 3.5%

COc1ccccc1CNC(=O)C1CCN(S(=O)(=O)c2cccc3cccnc23)CC1
inactive: growth inhibition [1] 5.11% | growth inhibition [2] 0.02% | viability increase [3] -1.41% | viability [4] 108% | viability [5] 97.2% | inhibition [6] -0.9% | RAM network inhibition [7] -0.93%

Cc1ccccc1NS(=O)(=O)c1cccc(-c2nnc(-c3ccccc3)o2)c1
inactive: growth inhibition [1] -8.74% | growth inhibition [2] -5.78% | viability increase [3] -0.75% | viability [4] 93.6% | viability [5] 85.7% | inhibition [6] 3.65% | RAM network inhibition [7] 4.08%

COc1ccc(C(=O)NCC(c2cccnc2)N2CCN(c3ccccc3OC)CC2)cc1OC (stereo not drawn)
inactive: growth inhibition [1] -7.95% | growth inhibition [2] -2.41% | viability increase [3] -3.05% | viability [4] 89.4% | viability [5] 91% | inhibition [6] 1.16% | RAM network inhibition [7] 2.21%

Cc1ccc(-c2ccc(CCC(=O)O)n2C(C)C)cc1
inactive: growth inhibition [1] 3.3% | growth inhibition [2] -1.55% | viability increase [3] -1.75% | viability [4] 94.7% | viability [5] 101% | inhibition [6] 2.1% | RAM network inhibition [7] 4.37%

CCOC(=O)C1C(=O)NC(SC)=C(C#N)C1c1ccccc1F (stereo not drawn)
inactive: growth inhibition [1] -2.39% | growth inhibition [2] -17% | viability increase [3] -2.97% | viability [4] 90.8% | viability [5] 95.5% | inhibition [6] -1% | RAM network inhibition [7] -1.66%

COc1ccc(C2CC(=O)C3=C(C2)NC(C)=C(C#N)C3c2ccc(N(C)C)cc2)cc1 (stereo not drawn)
inactive: growth inhibition [1] -6.35% | growth inhibition [2] 7.55% | viability increase [3] 0.06% | viability [4] 78.5% | viability [5] 75.8% | inhibition [6] 2.72% | RAM network inhibition [7] 5.79%

Cc1n[nH]c(C)c1S(=O)(=O)N(CC(=O)Nc1ccc2c(c1)OCCO2)c1ccc(C(C)C)cc1
inactive: growth inhibition [1] 2.8% | growth inhibition [2] 2.67% | viability increase [3] -5.15% | viability [4] 68.1% | viability [5] 63% | inhibition [6] -0.49% | RAM network inhibition [7] 3.78%

COc1ccc(N2C(=O)C3CCCN3C2c2ccccc2OC)cc1 (stereo not drawn)
inactive: growth inhibition [1] 2.4% | growth inhibition [2] -3.83% | viability increase [3] -3.2% | viability [4] 103% | viability [5] 97.4% | inhibition [6] 0.02% | RAM network inhibition [7] 0.12%

COc1ccc(-c2nc(=S)[nH][nH]2)cc1
inactive: growth inhibition [1] -5.89% | growth inhibition [2] -17% | viability increase [3] -1.62% | viability [4] 99% | viability [5] 89% | inhibition [6] 1.53% | RAM network inhibition [7] 5.26%

CS(=O)(=O)c1ccc2nc(NC(=O)C3CCCCC3)sc2c1
inactive: growth inhibition [1] -0.52% | growth inhibition [2] -7.79% | viability increase [3] -7.36% | viability [4] 72.2% | viability [5] 77.3% | inhibition [6] 0.96% | RAM network inhibition [7] 0.41%

CC12CCC(C(=O)NCc3ccco3)(OC1=O)C2(C)C (stereo not drawn)
inactive: growth inhibition [1] -9.57% | growth inhibition [2] -9.65% | viability increase [3] -2.96% | viability [4] 98.3% | viability [5] 93.2% | inhibition [6] 1.42% | RAM network inhibition [7] -0.27%

O=C(O)C1(P(=O)(c2ccccc2)c2ccccc2)CCC1
inactive: growth inhibition [1] -13.9% | growth inhibition [2] -5.79% | viability increase [3] -0.11% | viability [4] 99.6% | viability [5] 99.3% | inhibition [6] 1.34% | RAM network inhibition [7] 3.04%

CC(=O)Oc1ccc(C(=O)Nc2nccs2)cc1
inactive: growth inhibition [1] -7.33% | growth inhibition [2] -14.7% | viability increase [3] -4.75% | viability [4] 88.2% | viability [5] 80.3% | inhibition [6] 3.5% | RAM network inhibition [7] 0.1%

O=C(Nc1ccc(F)cc1)C1CCCN(S(=O)(=O)c2cccc3cccnc23)C1 (stereo not drawn)
inactive: growth inhibition [1] -10.2% | growth inhibition [2] -7.79% | viability increase [3] -0.85% | viability [4] 80.8% | viability [5] 80.3% | inhibition [6] 2.16% | RAM network inhibition [7] 7.62%

CCCSC1=C(C#N)C(c2ccc(O)c(OC)c2)CC(=O)N1 (stereo not drawn)
inactive: growth inhibition [1] -14.9% | growth inhibition [2] -22.5% | viability increase [3] -2.92% | viability [4] 104% | viability [5] 101% | inhibition [6] 1.66% | RAM network inhibition [7] 1.36%

CN(C)C1NC(=O)c2cc(-c3ccccc3)sc2N1 (stereo not drawn)
inactive: growth inhibition [1] -5.92% | growth inhibition [2] -10.2% | viability increase [3] -0.01% | viability [4] 102% | viability [5] 104% | inhibition [6] 0.135% | RAM network inhibition [7] 2.33%

Cc1cccc(C(=O)Nc2cc(=O)n(C)c(=O)n2C)c1
inactive: growth inhibition [1] -14.2% | growth inhibition [2] -21.9% | viability increase [3] -0.85% | viability [4] 105% | viability [5] 92.4% | inhibition [6] 0.905% | RAM network inhibition [7] 1.04%

O=C(c1cccc(F)c1)N1CCN=C1SCc1cccnc1
inactive: growth inhibition [1] -2.18% | growth inhibition [2] 8.84% | viability increase [3] -0.35% | viability [4] 102% | viability [5] 96.3% | inhibition [6] 0.32% | RAM network inhibition [7] 0.89%

CS(=O)(=O)c1ccc2nc(NC(=O)c3ccco3)sc2c1
inactive: growth inhibition [1] -16% | growth inhibition [2] -4.42% | viability increase [3] -7.64% | viability [4] 84.9% | viability [5] 81.9% | inhibition [6] 3.1% | RAM network inhibition [7] 4.15%

COc1ccc(C(c2sc3ncnn3c2O)N2CC(C)OC(C)C2)cc1OC (stereo not drawn)
inactive: growth inhibition [1] 0.335% | growth inhibition [2] -6.37% | viability increase [3] -1% | viability [4] 102% | viability [5] 87.3% | inhibition [6] 0.55% | RAM network inhibition [7] 0.12%

COc1ccc(Cc2nnc(SC)[nH]c2=O)cc1OC
inactive: growth inhibition [1] 0.615% | growth inhibition [2] -16.6% | viability increase [3] -1.67% | viability [4] 101% | viability [5] 99.4% | inhibition [6] 0.225% | RAM network inhibition [7] 1.41%

COc1ccc(S(=O)(=O)NCc2cn3c(C)csc3n2)cc1F
inactive: growth inhibition [1] -21% | growth inhibition [2] -8.7% | viability increase [3] 0.05% | viability [4] 94.1% | viability [5] 93.3% | inhibition [6] 0.86% | RAM network inhibition [7] -0.48%

CC(NC(=O)c1cccnc1)C(c1cccs1)N1CCN(C)CC1 (stereo not drawn)
inactive: growth inhibition [1] -4.91% | growth inhibition [2] 5.15% | viability increase [3] 0.3% | viability [4] 98.2% | viability [5] 95% | inhibition [6] 0.955% | RAM network inhibition [7] 4.79%
